# The source made the active and inactive calls. The rule behind the calls is not given here.
# Key:
# [1] = system: Malme-3M; test: Antiproliferative activity against human MALME-3M cells assessed as reduction in cell viability after 48 hrs by CellTiter-Blue assay; assay type: functional; conditions: read-out: LC50 (the source's name)
# In short: (§1)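 Cells grown in RPMI1640 with 10% FBS at 37 °C, 5% CO₂. 5,000–10,000 cells/well were pre-incubated overnight, and a time-zero CellTiter-Blue read was taken. Six 10-fold dilutions (top final 10 μM) were applied for 48 h, followed by 0.125 mg/mL CellTiter-Blue for 2–4 h. Resorufin fluorescence was read at ex 560/em 590 nm. […] Triplicates.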
# [2] = system: HCT-116; test: Antiproliferative activity against human HCT116 cells assessed as reduction in cell viability after 48 hrs by CellTiter-Blue assay; assay type: functional; conditions: HCT-116, 48 h, read-out: LC50 (the source's name); in short: as §1
# [3] = system: MV4-11; test: Induction of apoptosis in human MV4-11 cells harboring wild type p53/FLT3-ITD mutant assessed as cleavage of pro-caspase 3 at 50 to 200 nM after 24 hrs by Western blot analysis; assay type: functional, cell-based
# In short: (§2)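 Cells (1,500,000 per well) grown 12 h, then drug-treated as specified. Lysed in RIPA buffer, sonicated, centrifuged, protein normalized by BCA. Run on 4–12% Bis-Tris gels in MES, transferred, probed overnight at 4 °C with primary antibodies at 1/1000. Actin served as reference for LC3-II quantitation.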
# [4] = system: SR; test: […] in human SR cells harboring wild type p53 assessed as pro-caspase 3 cleavage at 50 to 200 nM after 24 hrs by Western blot analysis; assay type: cell-based
# [5] = system: TK-10; test: Antiproliferative activity against human TK10 cells assessed as reduction in cell viability after 48 hrs by CellTiter-Blue assay; assay type: functional; conditions: TK-10, 48 h, read-out: LC50 (the source's name)
# In short: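 NCI-60 panel lines grown in RPMI1640 with 10% FBS at 37 °C, 5% CO₂. Seeded at 5,000–10,000 cells/well and pre-incubated overnight. Exposed for 48 h to six 10-fold dilutions (top final 10 μM), with a time-zero plate read at dosing. CellTiter-Blue (0.125 mg/mL) for 2–4 h, fluorescence 560/590 nm, triplicate curves.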
# [6] = system: NCI-H460; test: Antiproliferative activity against human NCI-H460 cells assessed as reduction in cell viability after 48 hrs by CellTiter-Blue assay; assay type: functional; conditions: NCI-H460, 48 h, read-out: LC50 (the source's name); in short: as §1
# [7] = Half life in CD1 mouse at 5 mg/kg, iv after 24 hrs by LC-MS/MS analysis; assay type: ADME, organism-based; conditions: in vivo
# In short: (§3)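 Male CD-1 mice, fasted overnight, 3 per route; compound in PBS with 5% DMSO, iv bolus 5 mg/kg or oral gavage 20 mg/kg. Blood sampled at 5, 15, 30 min and 1–24 h. Plasma protein-precipitated with acetonitrile plus internal standard, quantified by LC-MS/MS (MRM). AUC by linear trapezoidal method; parameters by non-compartmental analysis.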
# [8] = system: HL-60; test: Induction of apoptosis in p53 null human HL60 cells harboring wild type FLT3 assessed as cleavage of pro-caspase 3 at 50 to 200 nM after 24 hrs by Western blot analysis; assay type: functional, cell-based; in short: as §2
# [9] = AUC (0 to infinity) in CD1 mouse at 5 mg/kg, iv after 24 hrs by LC-MS/MS analysis; assay type: ADME, organism-based; set-up: dose 5 mg/kg, route intravenous, time infinity; conditions: in vivo; in short: as §3
# [10] = Oral bioavailability in CD1 mouse at 20 mg/kg dosed via gavage after 24 hrs by LC-MS/MS analysis; assay type: ADME, organism-based; conditions: in vivo
# In short: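 Male CD-1 mice (n = 3) were fasted overnight and given compound in PBS with 5% DMSO, 5 mg/kg iv bolus or 20 mg/kg by gavage. Blood was sampled from 5 min to 24 h. Plasma was protein-precipitated with acetonitrile containing internal standard and quantified by LC-MS/MS (MRM). AUC was calculated by the linear trapezoidal method and parameters by non-compartmental analysis.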
# [11] = system: MV4-11; test: Inhibition of p53 degradation in human MV4-11 cells harboring wild type p53/FLT3-ITD mutant at 100 nM after 12 hrs in presence of MDM2 inhibitor RG7388 by Western blot analysis relative to control; assay type: functional; conditions: MV4-11, 12 h; in short: as §2
# [12] = target: Trypsin (Homo sapiens) (UniProt P07477+P07478+P35030); test: Inhibition of trypsin (unknown origin); assay type: protein assay
# [13] = system: OVCAR-3; test: Antiproliferative activity against human OVCAR3 cells assessed as reduction in cell viability after 48 hrs by CellTiter-Blue assay; assay type: functional; conditions: OVCAR-3, 48 h, read-out: LC50 (the source's name); in short: as §1
# [14] = system: SNB-19; test: Antiproliferative activity against human SNB19 cells assessed as reduction in cell viability after 48 hrs by CellTiter-Blue assay; assay type: functional; conditions: SNB-19, 48 h, read-out: LC50 (the source's name); in short: as §1
# [15] = system: MV4-11; test: Induction of pro caspase 3 cleavage in human MV4-11 cells at 200 nM after 24 hrs in presence of 5 nM bortezomib by Western blot analysis; assay type: functional, cell-based; in short: as §2
# [16] = system: RPMI-8226; test: Antiproliferative activity against human RPMI8226 cells assessed as reduction in cell viability after 48 hrs by CellTiter-Blue assay; assay type: functional; conditions: RPMI-8226, 48 h, read-out: LC50 (the source's name); in short: as §1
# [17] = AUC (0 to infinity) in CD1 mouse at 20 mg/kg, po via gavage after 24 hrs by LC-MS/MS analysis; assay type: ADME, organism-based; set-up: dose 20 mg/kg, time infinity, route oral; conditions: in vivo; in short: as §3
# [18] = target: Histone deacetylase 8 (Homo sapiens, UniProt Q9BY41); test: Inhibition of recombinant full length human C-terminal His-tagged HDAC8 expressed in baculovirus infected Sf9 cells using Boc-Lys (trifluoroacetyl)-AMC as substrate preincubated for 1 hr followed by substrate addition and measured after 2 hrs by fluorescence based micro plate reader analysis
# In short: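 Recombinant HDAC8 preincubated with test agent at 30 °C for 1 h. Boc-Lys(trifluoroacetyl)-AMC added (final 50 μM), 2 h at 30 °C. Stopped with trypsin/TSA developer for 30 min; fluorescence read at 360/460 nm. Inhibition relative to control wells; IC50 by variable-slope fit.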
# [19] = system: SK-MEL-5; test: Antiproliferative activity against human SK-MEL-5 cells assessed as reduction in cell viability after 48 hrs by CellTiter-Blue assay; assay type: functional; conditions: SK-MEL-5, 48 h, read-out: LC50 (the source's name); in short: as §1
# [20] = system: SN12C; test: Antiproliferative activity against human SN12C cells assessed as reduction in cell viability after 48 hrs by CellTiter-Blue assay; assay type: functional; conditions: read-out: LC50 (the source's name); in short: as §1
# [21] = Mutagenecity in Salmonella typhimurium TA100 at 10 uM in presence of S9 liver homogenate after 2 to 3 days by mini-Ames test; assay type: toxicity; conditions: salmonella enterica subsp. enterica serovar typhimurium, s9, 10 µM
# In short: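 Compound was tested at a final 10 μM undiluted plus four serial dilutions, with S9 mix and glucose/biotin/trace-histidine exposure solution, for 100 min at 37 °C. Reversion medium was added and cultures dispensed to 96 wells for 2–3 days at 37 °C. Yellow or partial-yellow wells were scored positive; 2-aminoanthracene was the positive control.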
# [22] = system: KM12; test: Antiproliferative activity against human KM12 cells assessed as reduction in cell viability after 48 hrs by CellTiter-Blue assay; assay type: functional; conditions: KM12, 48 h, read-out: LC50 (the source's name); in short: as §1
# Histone deacetylase 8, sequence (Q9BY41 whole entry): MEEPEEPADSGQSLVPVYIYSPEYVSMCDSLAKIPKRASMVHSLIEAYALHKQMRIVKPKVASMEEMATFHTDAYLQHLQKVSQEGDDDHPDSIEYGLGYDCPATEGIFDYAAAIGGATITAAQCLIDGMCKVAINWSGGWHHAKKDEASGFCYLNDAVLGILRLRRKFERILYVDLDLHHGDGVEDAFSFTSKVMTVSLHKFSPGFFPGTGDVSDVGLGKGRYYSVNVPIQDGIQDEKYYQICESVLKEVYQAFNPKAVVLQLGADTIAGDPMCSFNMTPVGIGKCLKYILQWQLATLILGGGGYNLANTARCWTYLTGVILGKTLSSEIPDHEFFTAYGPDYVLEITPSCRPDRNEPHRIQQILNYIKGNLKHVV
smiles,measurement,setting,value
CCCNNC(=O)/C=C/c1ccc(CNCCc2c(C)[nH]c3ccccc23)cc1.O=C(O)C(F)(F)F,CC50,[1],> 10 µM
same,CC50,[2],0.879 µM
same,Activity,[3],Active
same,Activity,[4],Active
same,CC50,[5],> 10 µM
same,CC50,[6],> 10 µM
same,t1/2,[7],15.2 h
same,Activity,[8],inactive
same,AUC,[9],334 ng·h/mL
same,F,[10],19.8%
same,inhibition at 0.1 µM,[11],100%
same,inhibition,[12],inactive
same,CC50,[13],> 10 µM
same,CC50,[14],> 10 µM
same,Activity,[15],Active
same,CC50,[16],> 10 µM
same,AUC,[17],265 ng·h/mL
same,IC50,[18],1.76 µM
same,CC50,[19],> 10 µM
same,CC50,[20],> 10 µM
same,Activity,[21],Non-Toxic
same,CC50,[22],> 10 µM
